# Measured values pooled from the literature.
# Compare with care: the assays were run in different laboratories.
# Target: MAP kinase-interacting serine/threonine-protein kinase 1 (MKNK1, Homo sapiens, UniProt Q9BUB5)
SMILES,test,setting,endpoint,result
CN(C)c1ncnc(-c2ccc3nc(Nc4cc(CN5CCN(C(=O)CC(F)(F)F)CC5)ccn4)[nH]c3c2)c1Cl,"cell-free assay, competition with immobilised ligand",1 µM,remaining binding,62%
Cc1sc(C(=O)NC2COC2)cc1-n1cc(NC(=O)Nc2c(F)cccc2Cl)cn1,"enzyme activity, inhibitor",10 µM,remaining activity,94.2%
CCS(=O)(=O)c1cc2cc(C[C@](O)(CC(C)(C)c3ccc(F)cc3C(N)=O)C(F)(F)F)[nH]c2cn1,"cell-free assay, competition with immobilised ligand",1 µM,remaining binding,97%
Nc1nc(Nc2ccccc2)sc1C(=O)c1c(F)cccc1F,"enzyme activity, inhibitor",10 µM,remaining activity,110%
FC(F)(F)Oc1cccc(-c2cnc3ccc(-c4ccncc4)nn23)c1,"enzyme activity, inhibitor, radiometric",5 µM,activity vs control,72%
COc1cc2ncnc(Nc3ccc(Oc4ccccc4)c(C)c3C)c2cc1OC,"enzyme activity, inhibitor",1 µM,inhibition,-6%
Oc1cccc(-c2nc(N3CCOCC3)c3oc4ncccc4c3n2)c1,"enzyme activity, inhibitor",10 µM,remaining activity,97%
CNCc1ccccc1-c1csc([C@H](C)Nc2nc(C)nc3cc(OC)c(OC)cc23)c1,"cell-free assay, competition with immobilised ligand",1 µM,remaining binding,91%
CNC(=O)c1cc(Oc2ccc(NC(=O)Nc3ccc(Cl)c(C(F)(F)F)c3)cc2)ccn1,cell-free assay,0.5 µM,remaining signal,75.1%
COc1cc(Nc2cnc(C#N)c(O[C@H](C)CN(C)C)n2)ncc1-c1cnn(C)c1,"enzyme activity, inhibitor, radiometric",1 µM,remaining activity,94%
CC(C)(C)c1nc2c(s1)c1nc(N)ncc1c1ccc(NS(=O)(=O)c3c(F)cccc3F)c(F)c12,"enzyme activity, inhibitor, radiometric",1 µM,remaining activity,117%
O=C(Nc1cnn(-c2csc(C(=O)NC3COC3)c2)c1)Nc1ccccc1Cl,"enzyme activity, inhibitor",5 µM,remaining activity,94.3%
Cn1nc(C(=O)NCc2ccc(C(=O)O)cc2)cc1-c1ccc2[nH]ccc2c1,"cell-free assay, competition with immobilised ligand",0.1 µM,remaining binding,100%
CC(C)(C)C(=O)c1sc(NC2CCCCC2)nc1N,"enzyme activity, inhibitor",10 µM,remaining activity,105%
CCC(=O)N[C@@H]1CC[C@H](C(=O)N(C)c2ccc(-c3nc4ccccc4o3)cc2)C1,"cell-free assay, competition with immobilised ligand",1 µM,remaining binding,95%
N#CCCc1ccc2c(c1)-c1[nH]c3ccc([N+](=O)[O-])cc3c1CC(=O)N2,cell-free assay,0.5 µM,remaining signal,66.7%
CS(=O)(=O)Nc1cccc(-c2csc(NC(=O)CSc3nc4nccnc4c(=O)n3CCc3ccccc3)n2)c1,"enzyme activity, inhibitor",10 µM,inhibition,-14%
FC(F)(F)c1ccc2c(c1)nc(-c1cccnc1)n2C1CC1,"cell-free assay, competition with immobilised ligand",1 µM,remaining binding,100%
COc1cc(Nc2c(C#N)cnc3cc(OCCCN4CCN(C)CC4)c(OC)cc23)c(Cl)cc1Cl,cell-free assay,0.5 µM,remaining signal,96.9%
O=C(O)[C@H]1[C@H](Cn2nnc3ccccc3c2=O)CC[C@@H]1C(=O)c1ccc(OCCC2CCOCC2)cc1,"cell-free assay, competition with immobilised ligand",1 µM,remaining binding,96%
FC(F)c1nc2ccccc2n1-c1nc(N2CCOCC2)nc(N2CCOCC2)n1,"enzyme activity, inhibitor",10 µM,remaining activity,96%
COc1cc(/C=C/C(=O)CC(=O)/C=C/c2ccc(O)c(OC)c2)ccc1O,"enzyme activity, inhibitor",1 µM,activity vs control,112%
Nc1ncnc2occ(-c3ccc(NC(=O)Nc4cc(C(F)(F)F)ccc4F)cc3)c12,"cell-free assay, inhibitor",20 µM,remaining signal,0%
